In paper PMC12366125 (ACS Medicinal Chemistry Letters, 2025):
Read-outs that look alike come from different tables or passages of the source. Values belong to the compound of their own block, whether it stands above or below them.

How the values were obtained:
[1] = system: A. baumannii AB5075; experiment: Broth microdilution standalone MIC; format: cell-based; settings: Acinetobacter baumannii, AB5075, read-out: standalone MIC against AB5075
[2] = system: A. baumannii AB19606; experiment: Broth microdilution standalone MIC; format: cell-based; settings: Acinetobacter baumannii, AB19606, read-out: standalone MIC against AB19606
[3] = system: HepG2 cells; experiment: XTT cell viability assay with HepG2 cells; format: cell-based, human; settings: for IC50: Homo sapiens; for TI: HepG2 IC50 / adjuvant concentration that reduces CLR MIC to breakpoint
Procedure, shortened: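 Cytotoxicity is tested on HepG2 human hepatoma cells, using lead cyclized-linker 2-AI-benzimidazole conjugates and their parent amide analogues. IC50 is taken from dose-response curves. […] TI is not calculated for compounds without adjuvant activity.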

[4] = system: A. baumannii AB5075; experiment: Checkerboard assay colistin and compound; format: cell-based, Acinetobacter baumannii; settings: COL alone
[5] = system: AB2828; experiment: CLR potentiation, clinical isolate; format: cell-based, Acinetobacter baumannii; settings: adjuvant at 10 μM
[6] = system: AB3927; experiment: CLR potentiation, clinical isolate; format: cell-based, Acinetobacter baumannii; settings: adjuvant at 10 μM
[7] = system: AB4025; experiment: CLR potentiation, clinical isolate; format: cell-based, Acinetobacter baumannii; settings: adjuvant at 10 μM
[8] = system: AB4027; experiment: CLR potentiation, clinical isolate; format: cell-based, Acinetobacter baumannii; settings: adjuvant at 10 μM
[9] = system: AB4448; experiment: CLR potentiation, clinical isolate; format: cell-based, Acinetobacter baumannii; settings: adjuvant at 10 μM
[10] = system: AB4878; experiment: CLR potentiation, clinical isolate; format: cell-based, Acinetobacter baumannii; settings: adjuvant at 10 μM
[11] = system: AB5001; experiment: CLR potentiation, clinical isolate; format: cell-based, Acinetobacter baumannii; settings: adjuvant at 10 μM
[12] = system: AB5256; experiment: CLR potentiation, clinical isolate; format: cell-based, Acinetobacter baumannii; settings: adjuvant at 10 μM
[13] = system: AB5674; experiment: CLR potentiation, clinical isolate; format: cell-based, Acinetobacter baumannii; settings: adjuvant at 10 μM
[14] = system: AB5711; experiment: CLR potentiation, clinical isolate; format: cell-based, Acinetobacter baumannii; settings: adjuvant at 10 μM
[15] = system: AB8967; experiment: CLR potentiation, clinical isolate; format: cell-based, Acinetobacter baumannii; settings: adjuvant at 10 μM
[16] = system: AB3560; experiment: CLR potentiation, clinical isolate; format: cell-based, Acinetobacter baumannii; settings: adjuvant at 10 μM
[17] = system: AB3785; experiment: CLR potentiation, clinical isolate; format: cell-based, Acinetobacter baumannii; settings: adjuvant at 10 μM
[18] = system: AB3806; experiment: CLR potentiation, clinical isolate; format: cell-based, Acinetobacter baumannii; settings: adjuvant at 10 μM
[19] = system: AB4026; experiment: CLR potentiation, clinical isolate; format: cell-based, Acinetobacter baumannii; settings: adjuvant at 10 μM
[20] = system: AB4052; experiment: CLR potentiation, clinical isolate; format: cell-based, Acinetobacter baumannii; settings: adjuvant at 10 μM
[21] = system: AB4269; experiment: CLR potentiation, clinical isolate; format: cell-based, Acinetobacter baumannii; settings: adjuvant at 10 μM
[22] = system: AB4490; experiment: CLR potentiation, clinical isolate; format: cell-based, Acinetobacter baumannii; settings: adjuvant at 10 μM
[23] = system: AB4498; experiment: CLR potentiation, clinical isolate; format: cell-based, Acinetobacter baumannii; settings: adjuvant at 10 μM
[24] = system: AB4556; experiment: CLR potentiation, clinical isolate; format: cell-based, Acinetobacter baumannii; settings: adjuvant at 10 μM
[25] = system: AB4795; experiment: CLR potentiation, clinical isolate; format: cell-based, Acinetobacter baumannii; settings: adjuvant at 10 μM
[26] = system: AB4857; experiment: CLR potentiation, clinical isolate; format: cell-based, Acinetobacter baumannii; settings: adjuvant at 10 μM
[27] = system: AB4957; experiment: CLR potentiation, clinical isolate; format: cell-based, Acinetobacter baumannii; settings: adjuvant at 10 μM
[28] = system: AB4991; experiment: CLR potentiation, clinical isolate; format: cell-based, Acinetobacter baumannii; settings: adjuvant at 10 μM
[29] = system: AB5197; experiment: CLR potentiation, clinical isolate; format: cell-based, Acinetobacter baumannii; settings: adjuvant at 10 μM
[30] = HepG2, 24 h, read-out: HepG2 IC50

Compound: Nc1nc(-c2ccc3nc(-c4cc(Cl)cc(Cl)c4)[nH]c3c2)c[nH]1 [Compound 2]
MIC [1]: > 200 µM
MIC [2]: > 200 µM
IC50 ([3]; HepG2, read-out: IC50 against HepG2 cells): 69.8 µM

Compound: Nc1nc(-c2ccc3nc(-c4ccc(Cl)cc4)[nH]c3c2)c[nH]1 [Compound 7]
MIC [1]: ≥ 200 µM
MIC [2]: ≥ 200 µM

Compound: Nc1nc(-c2ccc3nc(-c4ccccc4Cl)[nH]c3c2)c[nH]1 [Compound 9]
MIC [1]: ≥ 200 µM
MIC [2]: ≥ 200 µM

Compound: Nc1nc(-c2ccc3nc(-c4cccc(Cl)c4)[nH]c3c2)c[nH]1 [Compound 8]
MIC [1]: ≥ 200 µM
MIC [2]: ≥ 200 µM

Compound: Nc1nc(-c2ccc3nc(-c4cc(Cl)c(Cl)c(Cl)c4)[nH]c3c2)c[nH]1 [Compound 6]
MIC [1]: ≥ 200 µM
MIC [2]: ≥ 200 µM

Compound: Cl.Nc1nc(-c2ccc3nc(-c4ccc(Cl)c(Cl)c4)[nH]c3c2)c[nH]1 [Compound 5]
MIC [1]: ≥ 200 µM
MIC [2]: ≥ 200 µM
TI [3]: 9.7–9.9
IC50 [3, 30]: 73.5 ± 1.1 µM
CLR MIC fold reduction [5]: 8 fold
CLR MIC fold reduction [6]: 16 fold
CLR MIC fold reduction [7]: 16 fold
CLR MIC fold reduction [8]: 16 fold
CLR MIC fold reduction [9]: 16 fold
CLR MIC fold reduction [10]: 16 fold
CLR MIC fold reduction [11]: 16 fold
CLR MIC fold reduction [12]: 512 fold
CLR MIC fold reduction [13]: 64 fold
CLR MIC fold reduction [14]: 16 fold
CLR MIC fold reduction [15]: 32 fold
CLR MIC fold reduction [16]: 4 fold
CLR MIC fold reduction [17]: 64 fold
CLR MIC fold reduction [18]: 4 [4] fold
CLR MIC fold reduction [19]: 32 fold
CLR MIC fold reduction [20]: 16 fold
CLR MIC fold reduction [21]: 32 fold
CLR MIC fold reduction [22]: 4 fold
CLR MIC fold reduction [23]: 8 [8] fold
CLR MIC fold reduction [24]: 4 [4] fold
CLR MIC fold reduction [25]: 8 fold
CLR MIC fold reduction [26]: 4 fold
CLR MIC fold reduction [27]: 4 fold
CLR MIC fold reduction [28]: 8 fold
CLR MIC fold reduction [29]: 8 [8] fold

Now from value to compound, other results behind:

MIC [1]: ≥ 200 µM
MIC [2]: ≥ 200 µM
Compound: Cc1ccc(-c2nc3ccc(-c4c[nH]c(N)n4)cc3[nH]2)cc1C [Compound 17]

MIC [1]: ≥ 200 µM
MIC [2]: ≥ 200 µM
Compound: Nc1nc(-c2ccc3nc(-c4cc(Cl)ccc4Cl)[nH]c3c2)c[nH]1 [Compound 12]

COL MIC against AB5075 [4]: 1 µg/mL
Compound: colistin

MIC [1]: ≥ 200 µM
MIC [2]: ≥ 200 µM
Compound: Cc1cc(C)cc(-c2nc3ccc(-c4c[nH]c(N)n4)cc3[nH]2)c1 [Compound 16]

MIC [1]: ≥ 200 µM
MIC [2]: ≥ 200 µM
Compound: COc1cc(OC)cc(-c2nc3ccc(-c4c[nH]c(N)n4)cc3[nH]2)c1 [Compound 15]

MIC [1]: ≥ 200 µM
MIC [2]: ≥ 200 µM
Compound: Nc1nc(-c2ccc3nc(-c4cccc(Cl)c4Cl)[nH]c3c2)c[nH]1 [Compound 10]

MIC [1]: 50 µM
MIC [2]: 50 µM
IC50 [3, 30]: 141.6 ± 1.1 µM
CLR MIC fold reduction [5]: 16 fold
CLR MIC fold reduction [6]: 128 fold
CLR MIC fold reduction [7]: 16 fold
CLR MIC fold reduction [8]: 32 fold
CLR MIC fold reduction [9]: 32 fold
CLR MIC fold reduction [10]: 32 fold
CLR MIC fold reduction [11]: 32 fold
CLR MIC fold reduction [12]: 128 fold
CLR MIC fold reduction [13]: 128 fold
CLR MIC fold reduction [14]: 64 fold
CLR MIC fold reduction [15]: 64 fold
CLR MIC fold reduction [16]: 16 fold
CLR MIC fold reduction [17]: 32 fold
CLR MIC fold reduction [18]: 32 fold
CLR MIC fold reduction [19]: 32 fold
CLR MIC fold reduction [20]: 4 fold
CLR MIC fold reduction [21]: 2 fold
CLR MIC fold reduction [22]: 64 fold
CLR MIC fold reduction [23]: 8 [8] fold
CLR MIC fold reduction [24]: 8 fold
CLR MIC fold reduction [25]: 16 fold
CLR MIC fold reduction [26]: 16 fold
CLR MIC fold reduction [27]: 2 fold
CLR MIC fold reduction [28]: 32 fold
CLR MIC fold reduction [29]: 32 fold
Compound: Cl.Nc1nc(-c2ccc3nc(-c4ccc(Cl)c(C(F)(F)F)c4)[nH]c3c2)c[nH]1 [Compound 25]
TI [3]: 18.7–19.0

MIC [1]: ≥ 200 µM
MIC [2]: ≥ 200 µM
Compound: Nc1nc(-c2ccc3nc(-c4ccc(Cl)cc4Cl)[nH]c3c2)c[nH]1 [Compound 11]
